Experiment [1] concerns Helicobacter pylori. Nature of the experiment: Inhibition of Helicobacter pylori FabZ at 50 uM. The procedure, abridged: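 HpFabZ activity read spectrophotometrically as the A260 decrease during crotonoyl-CoA conversion to β-hydroxybutyryl-CoA. Single inhibitor level of 50 µM, compound in 1% DMSO preincubated with enzyme for 1 h before assay start.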
The nature of experiment [2]: Inhibition of Helicobacter pylori FabZ. The procedure, abridged: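 Spectrophotometric HpFabZ assay following the drop in A260 as crotonoyl-CoA converts to β-hydroxybutyryl-CoA. Compounds in 1% DMSO preincubated with enzyme 1 h before starting the reaction. IC50 from logistic fit of dose-response inhibition data. Means of three determinations.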
In experiment [3] the test system is Helicobacter pylori. The experiment is described as follows: Antimicrobial activity against Helicobacter pylori SS1 by standard agar dilution method. In kind it is functional. The procedure, abridged: (§1)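 Inoculum: H. pylori swabbed into sterile saline to 2.0 McFarland turbidity. Plates incubated at 37 °C under microaerobic gas (85% N₂, 10% CO₂, 5% O₂), read after 3 days. Compound-free agar as control.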

For experiment [4], the system named is Helicobacter pylori. Nature of the experiment: Antimicrobial activity against Helicobacter pylori ATCC 43504 by standard agar dilution method. In kind it is functional. The procedure, abridged: as §1

pIC50: −log10 of the molar value. In brackets after ≈: the same amount, converted by molar mass. Activity calls are given as the source filed them. No cut-off for these calls is given here. Where only a bound is given, the exact number is not on record here.

Turning to `O=C(Cc1ccc(O)cc1)N/N=C/c1cc(Br)c(O)c(Br)c1O`, the inhibition in experiment [1] was 50%. In the case of `O=C(N/N=C/c1cc(Br)c(O)c(Br)c1O)c1cccnc1`, the negative-log IC50 (pIC50) in experiment [2] is 4.40. The same compound registered an inhibition in experiment [1] of 71.4%. On to `O=C(N/N=C/c1cc(Br)c(O)c(Br)c1O)c1ccc(Cl)cc1`, for which the MIC in experiment [3] and in experiment [4] was above 100 µg/mL throughout. The same compound came in with an inhibition in experiment [1] of 93.8%.

`COCCN1C(=O)/C(=C\c2ccc(-c3ccc(Cl)c(C(=O)O)c3)o2)S/C1=N/c1ccccc1` returned an inhibition in experiment [1] of 63.9%.

With `O=C(N/N=C/c1cc(Br)c(O)c(Br)c1O)c1cc2ccccc2cc1O`, the MIC in experiment [3] and in experiment [4] was 100 µg/mL (≈ 208 µM) throughout. Also, the pIC50 in experiment [2] is 6.07.

As for `O=C(N/N=C/c1cc(Br)c(O)c(Br)c1O)c1cccs1`, the inhibition in experiment [1] worked out at 72%. On the same count and under the same terms, next, `COCCN1C(=O)/C(=C\c2ccc(-c3ccc(Cl)c(C(=O)OC)c3)o2)S/C1=N/c1ccccc1OC`: “inactive”; `COCCN1C(=O)/C(=C\c2ccc(-c3ccc(Cl)c(C(=O)O)c3)o2)S/C1=N/c1ccc2ccccc2c1`: 32.2%. On the same count and under the same terms, next, `COc1ccc(C(=O)N/N=C/c2cc(Br)c(O)c(Br)c2O)cc1`: 81.4%. For the compound `O=C(N/N=C/c1cc(Br)c(O)c(Br)c1O)c1cccc(Br)c1`, the MIC in experiment [3] and in experiment [4] was 100 µg/mL (≈ 203 µM) each time. This compound also displayed an inhibition in experiment [1] of 96%. Consider `COCCN1C(=O)/C(=C\c2ccc(-c3ccc(Cl)c(C(=O)OC)c3)o2)S/C1=N/c1ccccc1C(F)(F)F`, for which the inhibition entry in experiment [1] is “inactive”. With `CC(C)(C)c1ccc(C(=O)N/N=C/c2cc(Br)c(O)c(Br)c2O)cc1`, the results for the minimal inhibitory concentration (MIC) in experiment [3] and in experiment [4] were 50 µg/mL (≈ 106 µM) and 100 µg/mL (≈ 213 µM), respectively. In experiment [1], the inhibition is 74.4%. With `O=C(N/N=C/c1cc(Br)c(O)c(Br)c1O)c1ccc2cc(Br)ccc2c1`, the minimum inhibitory concentration (MIC) in experiment [3] amounted to 50 µg/mL (≈ 92.1 µM); in experiment [4], 100 µg/mL (≈ 184 µM). For the same compound, the pIC50 in experiment [2] is 5.45. Consider `O=C(N/N=C/c1cc(Br)c(O)c(Br)c1O)c1ccc2ccccc2c1O`, for which the MIC in experiment [3] and in experiment [4] was 100 µg/mL (≈ 208 µM) in each case. In experiment [2], this compound had a pIC50 of 5.71. Also, the inhibition in experiment [1] came to 87%. For the compound `COCCN1C(=O)/C(=C\c2ccc(-c3cc(C(=O)OC)ccc3Cl)o2)S/C1=N/c1ccccc1`, the inhibition result in experiment [1] is “inactive”. As for `O=C(N/N=C/c1cc(Br)c(O)c(Br)c1O)c1ccc(Oc2ccccc2)cc1`, the MIC result in experiment [3] and in experiment [4] was “inactive” each time. The pIC50 in experiment [2] was 4.89. On to `COCCN1C(=O)/C(=C\c2ccc(-c3ccc(Cl)c(C(=O)OC)c3)o2)S/C1=N/c1cccc(C(F)(F)F)c1`, for which the inhibition in experiment [1] came out at 19.9%. Still for that read-out and setting: then `COCCN1C(=O)/C(=C\c2ccc(-c3ccc(Cl)c(C(=O)O)c3)o2)S/C1=N/c1ccc(OC)cc1`, with 15.4%.

In the case of `COCCN1C(=O)/C(=C\c2ccc(-c3ccc(Cl)c(C(=O)OC)c3)o2)S/C1=N/c1ccccc1F`, the inhibition in experiment [1] was 10%. Regarding `O=C(N/N=C/c1cc(Br)c(O)c(Br)c1O)c1ccc2c(c1)Cc1ccccc1-2`, the MIC in experiment [3] was 100 µg/mL (≈ 199 µM); in experiment [4], 50 µg/mL (≈ 99.6 µM). In addition, in experiment [2], the pIC50 was 5.43. `COCCN1C(=O)/C(=C\c2ccc(-c3ccc(Cl)c(C(=O)OC)c3)o2)S/C1=N/c1ccc(F)cc1`: the inhibition result in experiment [1] was “inactive”. The same measure, in the same setting: next, `O=C(N/N=C/c1ccc(O)cc1O)c1cccnc1`: 25.6%. In the case of `O=C(N/N=C/c1cc(Br)c(O)c(Br)c1O)c1ccc(-c2ccc(O)cc2)cc1`, the MIC in experiment [3] and in experiment [4] was above 100 µg/mL each time. The compound also had a negative-log IC50 (pIC50) in experiment [2] of 4.37. With `O=C(N/N=C/c1cc(Br)c(O)c(Br)c1O)c1ccc(Br)cc1`, the MIC in experiment [3] and in experiment [4] was 100 µg/mL (≈ 203 µM) throughout. Besides, the inhibition in experiment [1] came to 94.2%. As to `O=C(N/N=C/c1cc(Br)c(O)c(Br)c1O)c1ccc2cc(O)ccc2c1`, the MIC in experiment [3] and in experiment [4] was 100 µg/mL (≈ 208 µM) each time. Moreover, in experiment [2], the negative logarithm of the IC50 (pIC50) is 5.06.

Take `O=C(N/N=C/c1ccc(O)cc1)c1cccnc1`: the inhibition in experiment [1] amounted to 15.1%. As for `COCCN1C(=O)/C(=C\c2ccc(-c3ccc(Cl)cc3)o2)S/C1=N/c1ccccc1`, in experiment [1], the inhibition result was “inactive”.

For the compound `O=C(N/N=C/c1cc(Br)c(O)c(Br)c1O)c1cccc(F)c1`, the inhibition in experiment [1] stood at 23.3%.

In turn, `O=C(N/N=C/c1cc(Br)c(O)c(Br)c1O)c1ccncc1` yielded an inhibition in experiment [1] of 36.4%.

`COCCN1C(=O)/C(=C\c2ccc(-c3ccc(Cl)c(C(=O)OC)c3)o2)S/C1=N/c1ccccc1Br`: the inhibition result in experiment [1] is “inactive”. Still for that read-out and setting: next, `COCCN1C(=O)/C(=C\c2ccc(-c3ccc(Cl)c(C(=O)OC)c3)o2)S/C1=N/c1ccc(C(F)(F)F)cc1`: “inactive”; `COCCN1C(=O)/C(=C\c2ccc(-c3ccc(Cl)c(C(=O)OC)c3)o2)S/C1=N/c1ccccc1`: “inactive”.

In the case of `O=C(N/N=C/c1cc(Br)c(O)c(Br)c1O)c1cc(C(F)(F)F)cc(C(F)(F)F)c1`, the figures for the MIC in experiment [3] and in experiment [4] were 100 µg/mL (≈ 182 µM) and 50 µg/mL (≈ 90.9 µM), respectively. In experiment [2], this compound gave a pIC50 of 5.67.

On to `O=C(N/N=C/c1cc(Br)c(O)c(Br)c1O)c1ccc2ccccc2c1`, for which the MIC in experiment [3] is 50 µg/mL (≈ 108 µM); in experiment [4], 100 µg/mL (≈ 215 µM). The compound further yielded an inhibition in experiment [1] of 92.6%.

`COCCN1C(=O)/C(=C\c2ccc(-c3ccc(Cl)c(C(=O)OC)c3)o2)S/C1=N/c1cccc(Br)c1`: the inhibition in experiment [1] came to 12%.

Turning to `COC(=O)c1cc(-c2ccc(/C=C3/S/C(=N/c4ccccc4)N(CCCN(C)C)C3=O)o2)ccc1Cl`, the inhibition entry in experiment [1] is “inactive”. Still for that read-out and setting: then `O=C(N/N=C/c1cc(Br)c(O)c(Br)c1)c1cccnc1`, with 62.1%; and `COCCN1C(=O)/C(=C\c2ccc(-c3ccc(Cl)c(C(=O)OC)c3)o2)S/C1=N/c1cccc(OC)c1`, with 12.6%. With `O=C(N/N=C/c1cc(Br)c(O)c(Br)c1O)c1ccccc1`, in experiment [1], the inhibition is 38.8%. In the case of `COc1c(Br)cc(/C=N/NC(=O)c2cccnc2)c(OC)c1Br`, the inhibition in experiment [1] was 64.4%. Same read-out and setting: then `CCN(CC)CCN1C(=O)/C(=C\c2ccc(-c3ccc(Cl)c(C(=O)OC)c3)o2)S/C1=N/c1ccccc1`, with “inactive”. Take `COCCN1C(=O)/C(=C\c2ccc(-c3ccc(Cl)c(C(=O)OC)c3)o2)S/C1=N/c1cccc(F)c1`: in experiment [1], the inhibition entry was “inactive”. Still for that read-out and setting: then `COCCN1C(=O)/C(=C\c2ccc(-c3ccc(Cl)c(C(=O)OC)c3)o2)S/C1=N/c1ccc(OC)cc1`, with “inactive”; and `COCCN1C(=O)/C(=C\c2ccc(-c3ccc(Cl)c(C(=O)OC)c3)o2)S/C1=N/c1ccc(Br)cc1`, with “inactive”. `O=C(N/N=C/c1cc(Br)c(O)c(Br)c1O)c1ccco1` gave an inhibition in experiment [1] of 39.4%. `CC(=O)N/N=C/c1cc(Br)c(O)c(Br)c1O` had an inhibition in experiment [1] of 15.2%. Compound `O=C(N/N=C/c1cc(Br)c(O)c(Br)c1O)c1ccc(F)cc1` showed a pIC50 in experiment [2] of 5.19. The compound further had an inhibition in experiment [1] of 85%.

As to `COC(=O)c1cc(-c2ccc(/C=C3/S/C(=N/c4ccccc4)N(CCN4CCCC4)C3=O)o2)ccc1Cl`, the inhibition result in experiment [1] is “inactive”.

The record behind these values is ChEMBL document CHEMBL1153414, “Discovering potent inhibitors against the beta-hydroxyacyl-acyl carrier protein dehydratase (FabZ) of Helicobacter pylori: structure-based design, synthesis, bioassay, and crystal structure determination” (J Med Chem, 2009).
